Assays:
[1] = species: Oryctolagus cuniculus; experiment: In vitro functional antagonistic testing by obtaining ET-1 concentration response curves in rabbit carotid artery rings in the presence or absence of antagonist.
Outline: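 Concentration-response curves to ET-1 in rabbit carotid artery rings. KB determined when at least 3 antagonist concentrations were tested; apparent KB calculated when only one concentration was used.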

[2] = target: T1, Endothelin-1 receptor (Rattus norvegicus, UniProt P26684); experiment: Antagonism of [125 I]ET-1 binding to the rat endothelin receptor in vascular smooth muscle VSM-A10 cells.; type: cell-based
T1 sequence (P26684 whole entry): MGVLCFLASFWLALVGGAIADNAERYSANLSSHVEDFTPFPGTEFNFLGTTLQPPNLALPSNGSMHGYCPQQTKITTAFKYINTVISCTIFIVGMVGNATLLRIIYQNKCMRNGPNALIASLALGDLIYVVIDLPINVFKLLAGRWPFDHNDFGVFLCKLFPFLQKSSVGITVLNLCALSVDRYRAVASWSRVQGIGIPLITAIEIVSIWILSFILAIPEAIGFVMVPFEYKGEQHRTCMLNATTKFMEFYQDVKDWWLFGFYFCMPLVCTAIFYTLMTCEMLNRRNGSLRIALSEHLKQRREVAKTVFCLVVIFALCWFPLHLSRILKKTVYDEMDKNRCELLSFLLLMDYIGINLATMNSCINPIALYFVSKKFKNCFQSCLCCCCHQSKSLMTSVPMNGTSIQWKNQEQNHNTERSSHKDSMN

[3] = species: Rattus norvegicus; experiment: Tested for antagonistic activity against ET-1 induced increase in intracellular [Ca2+] in VSM-A10 cells.; type: functional, cell-based
Outline: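 A10 cells challenged with 3 nM ET-1; the rise in free intracellular Ca2+ was measured with and without compound. Values reported as IC50.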

| Compound | IC50 [2] | Kb ([1]; read-out: KB app) | further results |
| --- | --- | --- | --- |
| CCCCCNc1cccc2c(S(=O)(=O)Nc3onc(C)c3C)cccc12 | 0.08 µM | – | Kb [1]: 0.27 µM |
| Cc1noc(NS(=O)(=O)c2cccc3c(N4CCCCC4=O)cccc23)c1C | 0.27 µM | 7 µM | – |
| Cc1noc(NS(=O)(=O)c2ccc(O)cc2)c1C | – | > 100 µM | – |
| Cc1noc(NS(=O)(=O)c2cccc3c(N(C)C(C)C)cccc23)c1C | 0.13 µM | – | Kb [1]: 0.7 µM |
| CCOC(=O)C(C)Nc1cccc2c(S(=O)(=O)Nc3onc(C)c3C)cccc12 (stereo not drawn) | 0.4 µM | – | Kb [1]: 3.1 µM |
| CN(C)c1cccc2c(S(=O)(=O)Nc3onc4c3CCCC4)cccc12 | 153 µM | – | – |
| CCCCN(CCCC)c1cccc2c(S(=O)(=O)Nc3onc(C)c3C)cccc12 | 15.9 µM | – | – |
| CCCNc1cccc(S(=O)(=O)Nc2onc(C)c2C)c1 | 2.1 µM | – | Kb [1]: 70 µM |
| Cc1noc(NS(=O)(=O)c2cccc3c(N4CCCCC4)cccc23)c1C | 1.76 µM | 4 µM | – |
| Cc1noc(NS(=O)(=O)c2cccc3c(NCCCC(=O)O)cccc23)c1C | 1.96 µM | 30 µM | – |
| Cc1noc(NS(=O)(=O)c2cccc3c(N(C)C)cccc23)c1C [BMS-182874] | – | – | Kb [1]: 0.52 µM |
| Cc1noc(NS(=O)(=O)c2cccc3c(NCCCCCc4ccccc4)cccc23)c1C | 3.05 µM | – | – |
| CC(=O)Nc1cccc2c(S(=O)(=O)Nc3onc(C)c3C)cccc12 | – | – | Kb [1]: 11 µM |
| CCOC(=O)c1c(C)noc1NS(=O)(=O)c1cccc2c(N(C)C)cccc12 | 31 µM | – | – |
| Cc1noc(NS(=O)(=O)c2cccc3c(NCc4ccccc4)cccc23)c1C | 0.59 µM | 0.9 µM | – |
| Cc1noc(NS(=O)(=O)c2cccc3c(NCCC(c4ccccc4)c4ccccc4)cccc23)c1C | 7.8 µM | – | – |

| Compound | IC50 [2] | Kb ([1]; read-out: KB app) | further results |
| --- | --- | --- | --- |
| Cc1cc(NS(=O)(=O)c2ccc(O)cc2)no1 | – | > 100 µM | – |
| Cc1noc(NS(=O)(=O)c2cccc3c(NC(=S)Nc4ccccc4)cccc23)c1C | 0.15 µM | – | Kb [1]: 13 µM |
| Cc1noc(NS(=O)(=O)c2cccc3c(N)cccc23)c1C | – | > 10 µM | – |
| CCc1c(C)noc1NS(=O)(=O)c1cccc2c(N(C)C)cccc12 | 0.29 µM | 4 µM | – |
| CC(=O)Nc1cccc2cc(S(=O)(=O)Nc3onc(C)c3C)ccc12 | – | 40 µM | – |
| Cc1noc(NS(=O)(=O)c2ccc(N)cc2)c1C [SULFISOXAZOLE] | – | > 100 µM | IC50 [3]: 40 µM |
| Cc1noc(NS(=O)(=O)c2cccc3c(N(C)C)cccc23)c1Cc1ccccc1 | 50 µM | – | – |
| Cc1noc(NS(=O)(=O)c2cccc3c(N(C)C)cccc23)c1-c1ccccc1 | 15.9 µM | – | – |
| Cc1noc(NS(=O)(=O)c2cccc3c(NC(=O)C(C)C)cccc23)c1C | 0.88 µM | – | – |
| COC(=O)c1cccc2c(S(=O)(=O)Nc3onc(C)c3C)cccc12 | 3.38 µM | – | – |
| Cc1cc(NS(=O)(=O)c2ccc(N)cc2)no1 [SULFAMETHOXAZOLE] | – | > 100 µM | – |
| Cc1onc(NS(=O)(=O)c2ccc(N)cc2)c1C [SULFATROXAZOLE] | – | – | IC50 [3]: 40 µM |
| CCc1noc(NS(=O)(=O)c2cccc3c(N(C)C)cccc23)c1C | 1.17 µM | 3 µM | – |
| Cc1noc(NS(=O)(=O)c2cccc3c(CN(C)C)cccc23)c1C | 2.8 µM | 20 µM | – |
| Cc1noc(NS(=O)(=O)c2cccc3c(N4CCCC4)cccc23)c1C | 0.03 µM | – | Kb [1]: 0.28 µM |

Now from value to compound, other results behind:

| IC50 [2] | Compound | Kb ([1]; read-out: KB app) | further results |
| --- | --- | --- | --- |
| 13 µM | CC(=O)N(c1onc(C)c1C)S(=O)(=O)c1ccc(N)cc1 [SULFISOXAZOLE ACETYL] | – | – |
| 8.9 µM | Cc1cc(NS(=O)(=O)c2cccc3c(N(C)C)cccc23)on1 | – | – |
| 0.66 µM | Cc1noc(NS(=O)(=O)c2ccc3cc(N)ccc3c2)c1C | – | Kb [1]: 43 µM |
| 7.8 µM | Cc1[n-][o+]c(NS(=O)(=O)c2cccc([N+](=O)[O-])c2)c1C | – | – |
| 27 µM | CCCNc1ccc(S(=O)(=O)Nc2onc(C)c2C)cc1 | 40 µM | – |
| 0.06 µM | CCNc1cccc2c(S(=O)(=O)Nc3onc(C)c3C)cccc12 | – | Kb [1]: 0.5 µM |
| 12 µM | Cc1noc(NS(=O)(=O)c2ccc(NCC(=O)O)cc2)c1C | – | – |
| 4.9 µM | Cc1cnoc1NS(=O)(=O)c1cccc2c(N(C)C)cccc12 | – | – |
| 2.89 µM | Cc1noc(NS(=O)(=O)c2cccc3c(C(C)(C)O)cccc23)c1C | – | – |
| 17.3 µM | Cc1noc(NS(=O)(=O)c2cccc3c(N(C)C)cccc23)c1[N+](=O)[O-] | > 100 µM | – |
| 7.8 µM | Cc1noc(NS(=O)(=O)c2cccc3c(O)cccc23)c1C | 100 µM | – |
| 0.13 µM | Cc1noc(NS(=O)(=O)c2cccc3c(N4CCCC4=O)cccc23)c1C | – | Kb [1]: 9.6 µM |
| 28 µM | Cc1cc(NS(=O)(=O)c2ccc(N)cc2)on1 | – | – |
| 0.13 µM | CNc1cccc2c(S(=O)(=O)Nc3onc(C)c3C)cccc12 | – | Kb [1]: 1.6 µM |
| > 32 µM | Cc1noc(NC(=O)c2ccc(N)cc2)c1C | – | – |
| 30 µM | O=S(=O)(Nc1nccs1)c1ccc(O)cc1 | – | – |

| IC50 [2] | Compound | Kb ([1]; read-out: KB app) | further results |
| --- | --- | --- | --- |
| > 32 µM | Cc1noc(N(CC(=O)O)S(=O)(=O)c2ccc(N)cc2)c1C | – | – |
| > 32 µM | Nc1ccc(S(=O)(=O)Nc2cc(-c3ccccc3)on2)cc1 | – | – |
| 38 µM | Cc1noc(NS(=O)(=O)c2ccc(NC(=O)Nc3ccccc3)cc2)c1C | – | – |
| > 32 µM | CC(C)(C)c1cc(NS(=O)(=O)c2ccc(N)cc2)no1 | – | – |
| 6.5 µM | Cc1noc(NS(=O)(=O)c2ccc(NC(=O)CN)cc2)c1C | – | – |
| 0.06 µM | Cc1onc(NS(=O)(=O)c2cccc3c(N(C)C)cccc23)c1C | 0.98 µM | – |
| 1.4 µM | Cc1noc(NS(=O)(=O)c2cccc3ccc(N)cc23)c1C | – | – |
| 0.02 µM | Cc1noc(NS(=O)(=O)c2cccc3c(NC(C)C)cccc23)c1C | – | Kb [1]: 0.33 µM |
| 32 µM | Nc1ccc(S(=O)(=O)Nc2noc3c2CCCC3)cc1 | – | – |
| 57 µM | Nc1ccc(S(=O)(=O)Nc2nncs2)cc1 | – | – |
| 4.1 µM | Cc1noc(NS(=O)(=O)c2ccc(NC(=S)Nc3ccccc3)cc2)c1C | – | – |
| 9.8 µM | Cc1noc(NS(=O)(=O)c2ccc(NCc3ccccc3)cc2)c1C | 100 µM | – |
| 5.4 µM | Cc1noc(NS(=O)(=O)c2cccc(-c3ccccc3)c2)c1C | – | – |
| 1 µM | Cc1noc(NS(=O)(=O)c2ccc(F)cc2)c1C | 40 µM | – |
| 69 µM | Nc1ccc(S(=O)(=O)Nc2nccs2)cc1 [SULFATHIAZOLE] | – | – |
| > 32 µM | Cc1noc(N(C)S(=O)(=O)c2ccc(N)cc2)c1C | – | – |

From ChEMBL document CHEMBL1128709, “Discovery and structure-activity relationships of sulfonamide ETA-selective antagonists” (J Med Chem, 1995)
